# Source: ChEMBL document CHEMBL4616631, “Design, synthesis and evaluation of phthalide alkyl tertiary amine derivatives as promising acetylcholinesterase inhibitors with high potency and selectivity against Alzheimer's disease” (Bioorg Med Chem, 2020)
# Tests used:
# [1] = biological target: T1, Amine oxidase [flavin-containing] A (Homo sapiens, UniProt P21397); test: Inhibition of recombinant human MAO-A expressed in baculovirus infected BTI insect cells at 10 uM using kynuramine as substrate measured after 30 mins by fluorescence based assay relative to control; conditions: 0.5 h
# T1 sequence (P21397 whole entry): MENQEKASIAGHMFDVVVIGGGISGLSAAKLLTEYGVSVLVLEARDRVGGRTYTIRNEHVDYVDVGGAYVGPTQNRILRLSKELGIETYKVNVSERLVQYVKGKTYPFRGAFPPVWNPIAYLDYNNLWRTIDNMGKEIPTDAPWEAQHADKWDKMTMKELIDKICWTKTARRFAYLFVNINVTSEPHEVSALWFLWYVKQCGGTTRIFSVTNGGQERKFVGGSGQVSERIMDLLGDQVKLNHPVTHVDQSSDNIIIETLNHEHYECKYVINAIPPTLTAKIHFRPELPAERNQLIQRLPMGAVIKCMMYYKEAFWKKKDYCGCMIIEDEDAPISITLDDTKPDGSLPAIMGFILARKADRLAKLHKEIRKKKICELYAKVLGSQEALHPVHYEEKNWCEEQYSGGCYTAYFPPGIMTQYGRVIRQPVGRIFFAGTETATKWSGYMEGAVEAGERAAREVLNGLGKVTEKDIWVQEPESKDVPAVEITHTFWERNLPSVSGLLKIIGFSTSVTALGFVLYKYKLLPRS
# Procedure, shortened: (§1)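 Recombinant human MAO-A or MAO-B (7.5 µg/mL) in 100 mM potassium phosphate, pH 7.4, with 20.2 mM KCl and DMSO below 4%. Kynuramine was 45 µM for MAO-A and 30 µM for MAO-B. Incubation 30 min at 37 °C, stopped with NaOH and water, then centrifuged. Supernatant fluorescence ex 310/em 400 nm. Triplicate.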
# [2] = biological target: Butyrylcholinesterase (BuChE) (Rattus norvegicus, UniProt Q9JKC1); test: Inhibition of BuChE in rat serum at 50 uM using S-butylthiocholine iodide as substrate by Ellman's method relative to control; assay type: cell-free; conditions: probe S-butylthiocholine iodide
# Procedure, shortened: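 Rat serum (25%) as BuChE source, S-butylthiocholine iodide 1 mM, DTNB 0.2%, in 0.1 mM phosphate buffer pH 7.4, 37 °C 15 min (modified Ellman); absorbance change at 405 nm. Three independent experiments, each in triplicate.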
# [3] = biological target: Acetylcholinesterase (Electrophorus electricus, UniProt O42275); test: Inhibition of Electrophorus electricus AChE using […] as substrate incubated for 15 mins by Ellman's method
# [4] = Antioxidant activity assessed as trolox equivalent of AAPH-induced radical scavenging activity at 5 uM preincubated for 15 mins followed by AAPH addition measured every min for 90 mins by ORAC-FL assay; assay type: functional
# Procedure, shortened: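 ORAC-FL in 75 mM phosphate buffer, pH 7.4. Sample at 5 µM was preincubated with fluorescein (150 nM final) for 15 min at 37 °C, then AAPH was added (12 mM final). Fluorescence (ex 485/em 535 nm) was read every minute for 90 min. […] Triplicate, at least three independent assays.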
# [5] = biological target: T2, Amine oxidase [flavin-containing] B (Homo sapiens, UniProt P27338); test: Inhibition of recombinant human MAO-B expressed in baculovirus infected BTI insect cells at 10 uM using kynuramine as substrate measured after 30 mins by fluorescence based assay relative to control; conditions: 0.5 h; procedure, shortened: as §1
# T2 sequence (P27338 whole entry): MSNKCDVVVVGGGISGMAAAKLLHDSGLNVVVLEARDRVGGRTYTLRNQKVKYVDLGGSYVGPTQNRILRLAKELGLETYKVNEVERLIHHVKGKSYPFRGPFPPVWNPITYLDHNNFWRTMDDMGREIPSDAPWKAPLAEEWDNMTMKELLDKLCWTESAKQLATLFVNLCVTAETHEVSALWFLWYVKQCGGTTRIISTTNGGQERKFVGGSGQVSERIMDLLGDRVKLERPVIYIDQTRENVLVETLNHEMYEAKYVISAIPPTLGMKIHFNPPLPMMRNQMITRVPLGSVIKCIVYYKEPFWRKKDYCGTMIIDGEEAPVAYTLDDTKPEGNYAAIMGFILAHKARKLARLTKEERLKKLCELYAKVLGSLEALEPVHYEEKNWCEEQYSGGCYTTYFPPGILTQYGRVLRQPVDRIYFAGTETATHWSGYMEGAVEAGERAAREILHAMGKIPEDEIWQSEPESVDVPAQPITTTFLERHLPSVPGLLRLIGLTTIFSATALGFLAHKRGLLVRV
# [6] = biological target: Amyloid-beta precursor protein (Homo sapiens) (UniProt P05067); test: Inhibition of HFIP-pretreated self-induced amyloid beta (1 to 42) (unknown origin) aggregation at 25 uM measured after 24 hrs by ThT fluorescence assay relative to control
# Procedure, shortened: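 Aβ1-42 was pretreated in HFIP for 24 h at room temperature, dried, and dissolved in DMSO to a 200 µM stock. Aβ (25 µM) was incubated with compound (25 µM) at 37 °C for 24 h. ThT was added at 5 µM in glycine-NaOH, pH 8.5. Fluorescence ex 446/em 490 nm, background-subtracted; inhibition = (1−IFi/IFc)×100. Triplicate.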
# [7] = Permeability of the compound at 100 ug/ml measured after 18 hrs by PAMPA assay; assay type: ADME; conditions: read-out: permeability
# Procedure, shortened: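 PAMPA-BBB. Filter coated with porcine brain lipid in dodecane. Compound (DMSO stock 5 mg/mL) was diluted to 100 µg/mL in PBS/EtOH (70:30) in the donor well, with PBS/EtOH in the acceptor. Left 18 h at 25 °C. Acceptor concentration read at ten wavelengths in four wells. Three independent runs, validated with 11 reference drugs.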
# Chain of Amyloid-beta precursor protein (Homo sapiens) (P05067 whole entry): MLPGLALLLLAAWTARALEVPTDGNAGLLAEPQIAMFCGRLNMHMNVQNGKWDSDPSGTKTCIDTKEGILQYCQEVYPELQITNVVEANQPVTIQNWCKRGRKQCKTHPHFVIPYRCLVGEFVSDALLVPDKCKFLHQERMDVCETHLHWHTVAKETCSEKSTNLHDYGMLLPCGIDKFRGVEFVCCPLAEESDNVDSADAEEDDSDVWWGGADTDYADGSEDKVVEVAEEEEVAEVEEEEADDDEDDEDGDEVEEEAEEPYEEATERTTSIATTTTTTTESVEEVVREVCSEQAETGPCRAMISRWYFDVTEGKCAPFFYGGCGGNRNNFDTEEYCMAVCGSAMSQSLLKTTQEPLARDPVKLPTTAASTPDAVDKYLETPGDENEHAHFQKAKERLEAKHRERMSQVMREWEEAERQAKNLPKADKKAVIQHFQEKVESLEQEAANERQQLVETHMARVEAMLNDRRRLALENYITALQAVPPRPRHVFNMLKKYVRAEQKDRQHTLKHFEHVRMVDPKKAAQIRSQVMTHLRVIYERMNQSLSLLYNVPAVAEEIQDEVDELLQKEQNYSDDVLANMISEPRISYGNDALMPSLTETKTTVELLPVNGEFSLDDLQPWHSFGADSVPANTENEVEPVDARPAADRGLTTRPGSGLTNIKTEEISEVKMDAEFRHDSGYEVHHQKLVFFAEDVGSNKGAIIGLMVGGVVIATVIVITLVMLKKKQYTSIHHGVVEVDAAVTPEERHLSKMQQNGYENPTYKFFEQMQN
# Chain of Acetylcholinesterase (O42275 whole entry): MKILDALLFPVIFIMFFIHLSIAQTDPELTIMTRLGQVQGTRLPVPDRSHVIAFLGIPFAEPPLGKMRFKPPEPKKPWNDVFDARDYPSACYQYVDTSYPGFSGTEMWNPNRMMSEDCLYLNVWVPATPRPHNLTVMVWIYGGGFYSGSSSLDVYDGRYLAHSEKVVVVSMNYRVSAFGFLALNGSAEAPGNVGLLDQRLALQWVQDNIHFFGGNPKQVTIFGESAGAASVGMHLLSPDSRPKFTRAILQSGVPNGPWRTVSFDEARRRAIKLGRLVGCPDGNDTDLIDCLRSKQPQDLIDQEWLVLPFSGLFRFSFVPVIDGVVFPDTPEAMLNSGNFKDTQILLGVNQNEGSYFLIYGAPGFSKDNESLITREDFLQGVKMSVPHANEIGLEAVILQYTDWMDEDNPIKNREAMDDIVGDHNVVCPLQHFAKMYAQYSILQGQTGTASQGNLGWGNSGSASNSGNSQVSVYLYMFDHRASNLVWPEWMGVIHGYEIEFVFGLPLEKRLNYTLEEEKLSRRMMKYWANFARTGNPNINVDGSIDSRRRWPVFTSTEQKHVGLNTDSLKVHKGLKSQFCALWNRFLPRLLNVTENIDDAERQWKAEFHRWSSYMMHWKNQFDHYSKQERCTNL
# Chain of Butyrylcholinesterase (BuChE) (Q9JKC1 whole entry): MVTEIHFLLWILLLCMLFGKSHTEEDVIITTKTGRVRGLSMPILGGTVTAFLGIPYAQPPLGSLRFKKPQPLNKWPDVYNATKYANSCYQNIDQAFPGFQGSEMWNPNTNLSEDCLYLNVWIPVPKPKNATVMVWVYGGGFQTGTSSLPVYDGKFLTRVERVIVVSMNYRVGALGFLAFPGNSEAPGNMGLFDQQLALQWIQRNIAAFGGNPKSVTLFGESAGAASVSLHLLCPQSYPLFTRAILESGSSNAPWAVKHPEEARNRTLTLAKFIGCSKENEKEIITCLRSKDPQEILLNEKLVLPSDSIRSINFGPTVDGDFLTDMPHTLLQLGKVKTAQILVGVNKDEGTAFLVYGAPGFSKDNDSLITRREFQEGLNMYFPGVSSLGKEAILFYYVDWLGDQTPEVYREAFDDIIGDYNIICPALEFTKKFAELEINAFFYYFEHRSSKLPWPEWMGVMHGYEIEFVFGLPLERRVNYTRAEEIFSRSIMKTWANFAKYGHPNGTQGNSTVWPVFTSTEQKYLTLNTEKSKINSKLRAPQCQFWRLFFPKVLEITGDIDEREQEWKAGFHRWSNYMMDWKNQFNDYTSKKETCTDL
SMILES,inhibition at 10 µM [1] [%],inhibition at 50 µM [2] [%],IC50 [3] [nM],Activity [4] [µMequiv/µM],inhibition at 10 µM [5] [%],inhibition [6] [%],"Papp at 18 h, 100 ug/ml [7] [×10⁻⁶ cm/s]"
COc1cc2c(cc1OC)C(CCCCN(C)Cc1ccccc1)OC2=O (centres undefined),8,11.5,350,0.29,6.4,8.9,–
COc1cc2c(cc1OC)/C(=C\CCCN1CCCCC1)OC2=O,1.52,26.9,440,0.32,38.8,11.3,–
COc1cc2c(cc1OC)/C(=C/CCCN1CCCCC1)OC2=O,1.95,21.9,4560,0.28,32.3,4.9,–
COc1cc2c(cc1OC)C(CCCCCCN(C)Cc1ccccc1)OC2=O (centres undefined),7.88,13.9,160,0.25,16.3,13,13.6
COc1ccccc1CN(C)CCC/C=C1\OC(=O)c2cc(OC)c(OC)cc21,2.9,16.8,1640,0.44,10.3,15.1,–
COc1cc2c(cc1OC)C(CCCCN1CCCCC1)OC2=O (centres undefined),1.92,8.14,15800,0.22,34.7,< 5,–
CCN(CC)CCC/C=C1/OC(=O)c2cc(OC)c(OC)cc21,5.77,4.19,6260,0.22,19.7,15.1,–
CCN(CCC/C=C1/OC(=O)c2cc(OC)c(OC)cc21)Cc1ccccc1N(C)C,30,43.1,350,1.07,2.1,8.2,–
CCN(CCCCC1OC(=O)c2cc(OC)c(OC)cc21)Cc1ccccc1N(C)C (centres undefined),17.8,44.8,260,0.43,15,15.3,–
CCN(CCCCC1OC(=O)c2cc(OC)c(OC)cc21)Cc1ccc(N(C)C)cc1 (centres undefined),12.1,6.2,24900,2.59,9.47,< 5,–
CCN(CCCCC1OC(=O)c2cc(OC)c(OC)cc21)Cc1ccccc1OC (centres undefined),27.8,29.8,370,0.74,10.4,13.8,–
CCN(CCC/C=C1\OC(=O)c2cc(OC)c(OC)cc21)Cc1ccccc1N(C)C,29.1,40.5,210,0.78,9.9,15.4,–
CCN(CCC/C=C1\OC(=O)c2cc(OC)c(OC)cc21)Cc1ccccc1,10.4,17.3,360,0.36,13.8,17,–
CCN(CCC/C=C1/OC(=O)c2cc(OC)c(OC)cc21)Cc1ccc(N(C)C)cc1,12.7,14.1,13800,2.89,17,21.7,–
CCN(CCCCC1OC(=O)c2cc(OC)c(OC)cc21)Cc1ccccc1 (centres undefined),7.1,23.1,580,0.23,5.51,15.6,–
COc1ccccc1CN(C)CCCCC1OC(=O)c2cc(OC)c(OC)cc21 (centres undefined),0.25,21.7,490,0.27,5.7,14.4,–
CCN(CCCCCCC1OC(=O)c2cc(OC)c(OC)cc21)Cc1ccccc1N(C)C (centres undefined),14.3,40.5,1240,0.6,13.4,7.66,–
CCN(CCCCC/C=C1/OC(=O)c2cc(OC)c(OC)cc21)Cc1ccccc1N(C)C,28,35.2,890,1.2,7.3,13,–
CCN(CCC/C=C1/OC(=O)c2cc(OC)c(OC)cc21)Cc1ccccc1OC,27.1,19.1,800,0.53,4.8,19,–
CCN(CC)CCCCC1OC(=O)c2cc(OC)c(OC)cc21 (centres undefined),2.45,5.1,14700,0.31,21.5,15,–
CCN(CCC/C=C1\OC(=O)c2cc(OC)c(OC)cc21)Cc1ccccc1OC,26.7,18.7,1540,0.94,12,23.8,–
COc1cc2c(cc1OC)/C(=C\CCCN(C)Cc1ccccc1)OC2=O,17.9,27.3,640,0.49,1.09,8.6,–
CCN(CCC/C=C1/OC(=O)c2cc(OC)c(OC)cc21)Cc1ccccc1,12.6,11,1400,0.52,15.8,30.3,–
CCN(CCC/C=C1\OC(=O)c2cc(OC)c(OC)cc21)Cc1ccc(N(C)C)cc1,12.9,13.6,23400,2.75,8.86,22,–
COc1cc2c(cc1OC)/C(=C\CCCCCN(C)Cc1ccccc1)OC2=O,22.3,17.6,4.84,0.43,5.66,12.4,10.3
COc1cc2c(cc1OC)/C(=C/CCCN(C)Cc1ccccc1)OC2=O,10.9,12.2,340,0.32,11.9,11.7,–
COc1ccccc1CN(C)CCC/C=C1/OC(=O)c2cc(OC)c(OC)cc21,4.9,21.9,410,0.38,9.44,19.1,–
